Shown is part of a subset that was picked to be rich in hits.
INS promoter act: activators of insulin promoter-driven GFP, primary screen, imaging, TRM-6 cells (human fetal islet line), eGFP reporter, cell count; 130,000 tested, 0.81% active; activation, % at 2 µM; plate-scaled: unstimulated 0, stimulated control 100;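 active = activation at 2 µM above a set limit, confirmed on inspection of the cell images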;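 also: share of cells whose green reporter signal exceeds an intensity cutoff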
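Test system: TRM-6 insulin promoter–eGFP reporter cells / Quantity: 1,000 cells per well / Reagent: tamoxifen inducer, 0.75 µM, in seeding medium / Compound dosing: 2 µM final, single concentration / Schedule: overnight tamoxifen, then two-day compound incubation at 37 °C / Measured by: automated fluorescence imaging of paraformaldehyde-fixed, Hoechst-counterstained cells, green channel / Read-out: percent activation from GFP-positive cell fraction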
Large screens that a line does not name were inactive.

Cc1cccc(C)c1NC(=O)Cn1nnnc1N	none
O=C(CCCn1c(=O)[nH]c2cc(Cl)ccc2c1=O)NCCCN1CCN(c2ccc(F)cc2)CC1	INS promoter act 267
O=C(Nc1ccccc1-c1nnn(CC(=O)N2CCOCC2)n1)c1ccccc1F	none
COC(=O)c1c(NC(=O)CSc2nnnn2-c2ccccc2)sc2c1CCCC2	none
COc1ccc(N2CCN(C(=O)CCCn3c(=O)[nH]c4cc(Cl)ccc4c3=O)CC2)cc1	none
CC(C)NC(=O)C1CCCN(S(=O)(=O)c2cccs2)C1 (stereo not drawn)	none
OCc1nc2ccccc2n1CC(O)Cn1ccc2ccccc21 (stereo not drawn)	INS promoter act 91
O=C(CSCc1ccc(Cl)cc1)NCC1CCCO1 (stereo not drawn)	none
CS(=O)(=O)N(CC(N)=O)c1ccc(F)c(Cl)c1	none
CCn1c(Cc2ccccc2)nnc1SCC(=O)Nc1ccc(OC)cc1	none
O=C(CSc1n[nH]c(-c2cccnc2)n1)OC1CCCCC1	none
Cc1ccc(N2CC(C(N)=O)CC2=O)cc1C (stereo not drawn)	INS promoter act 542.9
CCOC(=O)c1c(C)[nH]c(C(=O)OCC(=O)NC2CCS(=O)(=O)C2)c1C (stereo not drawn)	none
COc1cccc(CN2CCN(Cc3cccn3-c3cccnc3)CC2CCO)c1 (stereo not drawn)	none
COC(=O)CSc1cc([N+](=O)[O-])cc2c1c(C1OCCO1)nn2-c1ccccc1	none
CC1(C)C(=O)N(OCc2ccccc2)C(C)(C)C(=O)N1OCc1ccccc1	none
COc1ccc(NC(=O)/C=C/c2ccc(F)cc2)cn1	none
O=C(CSc1ccc(-c2ccncc2)nn1)N1CCCC1	none
CN(CC(=O)Nn1cnnc1)S(=O)(=O)c1ccc(Br)cc1	none
COc1ccc(C2CCN(CC(=O)N(C)C)CC2O)cc1 (stereo not drawn)	none
CCCCC(=O)Nc1cccn2ncnc12	none
CCc1cc(SC#N)cc(CC)c1NC(=O)CCl	none
COc1ccc(C(=O)Nn2cnc3scc(-c4cccs4)c3c2=O)c(O)c1	none
O=c1c(/C=C(\O)c2ccc(F)cc2)nc2ccccc2n1-c1ccccc1	INS promoter act 127.6
O=C(CCc1ccc(S(=O)(=O)N2CCOCC2)cc1)N1CCc2ccccc2C1	none
COC(=O)c1ccccc1N1C(=O)C2C(C1=O)[C@H]1C=C[C@@H]2C1 (stereo partly drawn)	none
CC(C)Cn1c(NCCO)nc2ccccc21	none
O=C(Nc1ccccc1C(=O)NCc1ccco1)NC1CCCCC1	none
O=C(C1CCC(CNc2nc(=S)[nH]c3ccccc23)CC1)N1CCN(c2ccc(F)cc2)CC1 (stereo not drawn)	none
CCOc1ccc(C(=O)NC(=S)Nc2ccccc2N2CCOCC2)cc1Br	none
COc1ccc(NC(=O)C2CCCN2C(=O)Nc2ccccc2)cc1OC (stereo not drawn)	none
CCOC(=O)Cn1cnc2sc3c(c2c1=O)CCC3	none
O=C(Cc1c(F)cccc1Cl)N1CCCC1	INS promoter act 557
CC1CN(C(=O)CCN2C(=O)c3ccccc3C2=O)CC(C)O1 (stereo not drawn)	none
Cc1cccc(NC(=O)CSc2nnc(Cn3cnc4ccccc43)o2)c1	none
COc1ccc(/C=N/NC(=O)c2ccc(Br)o2)cc1Cn1cc([N+](=O)[O-])cn1	none
COc1ccc(NC(=O)c2ccc(Cl)c(S(=O)(=O)N3CCc4ccccc4C3)c2)cn1	none
O=C(NCc1ccccn1)C(C(=O)c1ccc(F)cc1)n1ccccc1=O (stereo not drawn)	none
Cc1nnc2c(-c3ccccc3)nc3ccccc3n12	none
Cc1ccc(C(=O)Nc2ccc(OCc3ccccc3)cc2)cc1[N+](=O)[O-]	none
O=C(Nc1ccc(C(=O)O)cc1)Nc1ccc(F)cc1F	none
O=[N+]([O-])c1ccc(N/N=C/c2sc(N3CCOCC3)nc2-c2ccccc2)c(S(=O)(=O)Nc2ccc(Cl)cc2)c1	INS promoter act 488
C=C(C)c1cccc(C(C)(C)NC(=O)N2CCN(c3ccccc3OC)CC2)c1	none
O=C(CCS(=O)(=O)Cc1ccccc1)NCC1CCCO1 (stereo not drawn)	none
CCN1CCS/C1=C/C=C/C1=[N+](CC)CCS1	INS promoter act 233
CN(C)c1ccc(/C=C(/C#N)C(=O)NCc2ccccc2)o1	INS promoter act 227
CCCCNC(=O)[C@H](Cc1c[nH]c2ccccc12)NC(=O)c1ccccc1Cl	none
NC(=O)CSc1nc2ccccc2n1-c1ccccc1	none
COC(=O)C1=C(C)N(CCCC(=O)O)C(=O)NC1c1ccc(-c2ccccc2)cc1 (stereo not drawn)	none
O=C(O)c1c[nH]c(=O)c2ccccc12	none
O=C(Nc1ccsc1C(=O)NC1CCCCC1)c1ccccc1	none
CCOC(=O)NNC(=O)C12CC3CC(CC(C3)C1)C2	none
Cc1ccc(NC(=O)COS(=O)c2ccc(C)cc2)cc1 (stereo not drawn)	none
CCn1c(SCC(=O)N/N=C/c2cc(OC)c(O)c(OC)c2)nc2ccccc21	none
CCOC(=O)CN1C(=O)S/C(=C/c2cc(C)n(C)c2C)C1=O	none
Cc1nc2cccc(C(=O)NCc3ccccc3)c2o1	none
COc1cccc(CN(C)C(=O)c2ccc3nccnc3c2)c1	none
CCN(CC)S(=O)(=O)c1cc(C(=O)Nc2nncs2)c(Cl)cc1Cl	none
CC(=O)c1cccc(NC(=O)/C=C/c2ccc([N+](=O)[O-])s2)c1	INS promoter act 614
CCOC(=O)C(=O)c1c(-c2ccccc2)nc2ccccn12	INS promoter act 450
Fc1ccc(-c2csc(N3CCSCC3)n2)cc1	none
CCOC(=O)c1nn(-c2ccccc2)c2nnc(Cc3ccc(C)cc3)c(=O)n12	none
Cc1ccc(S(=O)(=O)NNC(=O)C2CC=CCC2C(=O)O)cc1 (stereo not drawn)	none
COc1cc(/C=N/NC(=O)c2ccncc2)ccc1OC(=O)c1ccc([N+](=O)[O-])cc1	none
COc1ccccc1NS(=O)(=O)c1cccc2cccnc12	none
Cc1cc(C(=O)CSc2nnnn2C)c(C)n1CCc1ccc(F)cc1	INS promoter act 126
COc1ccc2c(C)cc(SCC#N)nc2c1	INS promoter act 166.7
COCCCNC(=O)C(=O)NC1CCCCC1C (stereo not drawn)	none
Cc1ccc(C(C(=O)NC2CCCC2)N(C(=O)Cc2cccs2)c2ccc(C)c(C)c2)o1 (stereo not drawn)	none
COc1ccc(NC(=S)NCCc2c(C)[nH]c3ccc(OC)cc23)cc1	none
COC(=O)CCC(=O)Nc1cc(S(=O)(=O)Nc2ccc(Cl)cc2)ccc1N1CCOCC1	none
COC(=O)c1cn(CC(=O)N2CCCCCC2)c2ccccc12	none
COc1nc2c(C)cccc2cc1-c1noc(-c2ccco2)n1	none
COc1ccc(C2Nc3ccccc3C(=O)N2c2ccccc2)cc1COc1ccccn1 (stereo not drawn)	INS promoter act 220.0
O=C(c1cc(C2CC2)nc2ccc(Br)cc12)N1N=C(C(F)F)CC1(O)C(F)F (stereo not drawn)	none
CCC(NC(=O)COc1ccc([N+](=O)[O-])cc1)c1ccccc1 (stereo not drawn)	none
COc1ccc(OC)c(C2C3CN(C(C)C)CC=C3C(C#N)=C(N)C2(C#N)C#N)c1 (stereo not drawn)	INS promoter act 478.6
COc1cc(/C=N/NC(=O)c2ccncc2)ccc1OCc1cnc(Cl)s1	INS promoter act 240
COc1ccc(S(=O)(=O)N(C)c2c(C)n(C)n(-c3ccccc3)c2=O)cc1OC	none
O=C(CNc1ccccc1)N/N=C/c1c[nH]c2ccccc12	none
CSC1=NC2C(N1)N(C)C(=O)N2C (stereo not drawn)	none
O=C(OC1CCCCC1=O)c1ccc(S(=O)(=O)Nc2ccccc2)cc1 (stereo not drawn)	none
O=C(O)CC(SCc1ccc(C(=O)O)o1)C(=O)O (stereo not drawn)	INS promoter act 76
CCOc1ccc2c(c1)/C(=C(\C(Cl)=C(Cl)Cl)[N+](=O)[O-])N2	INS promoter act 376
CCn1c(SCC(=O)c2[nH]c(C)c(C(C)=O)c2C)nnc1-c1ccccc1	none
Cc1sc(NC(=O)c2cccnc2)nc1-c1ccccc1	none

Source: PubChem BioAssay
